In publication PMC9989235 (Iranian Journal of Medical Sciences, 2023):

Key:
[1] = DPPH radical scavenging assay; conditions: mean±SD
Summary of the method: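 Test compound in methanol at 50, 75 and 100 was added to 0.005% (w/v) DPPH in methanol. Incubation was 45 min at room temperature, with absorbance read at 517 nm against a blank. Inhibition (%) = [(controlA − sampleA)/[…]]×100, where the control held all reagents except the test compound. Triplicate runs; IC50 taken from a fitted line to the plot.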

[2] = system: selected bacteria strains; test: Disc diffusion method, overall statements on the selected bacteria strains; assay type: cell-based; conditions: selected Gram-positive and Gram-negative strains, inhibition zones
Summary of the method: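 Clinical isolates from Kirkuk Hospital were cultured on agar in Petri dishes. Test compound was dissolved in DMSO at 60 µg/mL, with DMSO alone tested alongside. Plates were incubated 24 h at 37 °C, pH 7.4±0.2. Inhibition-zone diameter around the disc was scored: − none; + 10–15 mm; ++ 15–20 mm; +++ ≥20 mm.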

Giardia intestinalis = test: In vitro bioassay of antigiardial activity; assay type: cell-based; conditions: Giardia duodenalis, read-out: Antigiardial activity, IC50, Giardia intestinalis

DPPH radical scavenging, IC50 ([1]; fitted line to a plot, triplicate)	IC50 (Giardia intestinalis)	SMILES	DPPH radical scavenging, inhibition at 50 µg/mL ([1]; compound concentration 50 µg/mL, 45 min, 517 nm)	DPPH radical scavenging, inhibition at 75 µg/mL ([1]; compound concentration 75 µg/mL, 45 min, 517 nm)	DPPH radical scavenging, inhibition at 100 µg/mL ([1]; compound concentration 100 µg/mL, 45 min, 517 nm)	antibacterial activity (in words) [2]
–	–	O=C1O[C@H]([C@@H](O)CO)C(O)=C1O [Ascorbic acid]	78.01±0.75%	81.01±0.85%	84.21±0.41%	–
ns (No scavenging activity)	3.71 ± 0.27 µM	Cc1ncc([N+](=O)[O-])n1CCO [Metronidazole]	–	–	–	no antibacterial activity
